Data: ChEMBL document CHEMBL4257465, “Strigolactones: a plant phytohormone as novel anti-inflammatory agents” (Medchemcomm, 2018)

Legend:
RAW264.7 [1] = experiment: Antiinflammatory activity in mouse RAW264.7 cells assessed as inhibition of LPS-induced NO production pretreated for 2 hrs followed by LPS stimulation measured after 24 hrs by Griess assay; format: functional, cell-based
Procedure, shortened: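 RAW264.7 murine macrophages (DMEM, 10% serum, 37 °C, 5% CO2) seeded at 5 × 10^4 cells/well and cultured 18 h. Compounds tested at 1–100 μM (DMSO 0.1% v/v), with LPS (E. coli 0127:B8) at 100 ng mL−1. Supernatant nitrite read with Griess reagent (10 min, room temperature, OD540).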

RAW264.7 [2] = experiment: Antiinflammatory activity in LPS-induced mouse RAW264.7 cells assessed as IL-6 levels at 2.5 uM pretreated for 2 hrs followed by LPS stimulation and measured after 6 hrs by ELISA (reference value: 472.3 +/- 25.8 pg/ml); format: functional
Procedure, shortened: (§1)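 RAW264.7 murine macrophages (DMEM, 10% serum, 37 °C, 5% CO2) seeded at 5 × 10^5 cells per well, pretreated 2 h with compound at 10, 5, 2.5 or 1.25 μM (DMSO 0.1% v/v), then LPS (E. coli 0127:B8) 100 ng mL−1 added. Supernatant TNF-α or IL-6 read by mouse ELISA kit after 6, 12 and 24 h. Mean ± SD, n = 3, three independent experiments.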

RAW264.7 [3] = experiment: Antiinflammatory activity in LPS-induced mouse RAW264.7 cells assessed as TNFalpha levels at 10 uM pretreated for 2 hrs followed by LPS stimulation and measured after 24 hrs by ELISA (reference value: 9653.7 +/- 377.3 pg/ml); format: functional; procedure, shortened: as §1
RAW264.7 [4] = experiment: Antiinflammatory activity in LPS-induced mouse RAW264.7 cells assessed as IL-6 levels at 1.25 uM pretreated for 2 hrs followed by LPS stimulation and measured after 12 hrs by ELISA (reference value: 1394 +/- 62.6 pg/ml); format: functional; procedure, shortened: as §1
RAW264.7 [5] = experiment: Antiinflammatory activity in LPS-induced mouse RAW264.7 cells assessed as TNFalpha levels at 5 uM pretreated for 2 hrs followed by LPS stimulation and measured after 24 hrs by ELISA (reference value: 9653.7 +/- 377.3 pg/ml); format: functional; procedure, shortened: as §1
RAW264.7 [6] = experiment: Antiinflammatory activity in LPS-induced mouse RAW264.7 cells assessed as IL-6 levels at 5 uM pretreated for 2 hrs followed by LPS stimulation and measured after 24 hrs by ELISA (reference value: 1966.6 +/- 102.3 pg/ml); format: functional; procedure, shortened: as §1
RAW264.7 [7] = experiment: Antiinflammatory activity in LPS-induced mouse RAW264.7 cells assessed as TNFalpha levels at 2.5 uM pretreated for 2 hrs followed by LPS stimulation and measured after 24 hrs by ELISA (reference value: 9653.7 +/- 377.3 pg/ml); format: functional; procedure, shortened: as §1
RAW264.7 [8] = experiment: Antiinflammatory activity in LPS-induced mouse RAW264.7 cells assessed as TNFalpha levels at 1.25 uM pretreated for 2 hrs followed by LPS stimulation and measured after 24 hrs by ELISA (reference value: 9653.7 +/- 377.3 pg/ml); format: functional; procedure, shortened: as §1
RAW264.7 [9] = experiment: Antiinflammatory activity in LPS-induced mouse RAW264.7 cells assessed as IL-6 levels at 1.25 uM pretreated for 2 hrs followed by LPS stimulation and measured after 6 hrs by ELISA (reference value: 472.3 +/- 25.8 pg/ml); format: functional; procedure, shortened: as §1
RAW264.7 [10] = experiment: Antiinflammatory activity in LPS-induced mouse RAW264.7 cells assessed as TNFalpha levels at 1.25 uM pretreated for 2 hrs followed by LPS stimulation and measured after 6 hrs by ELISA (reference value: 4377.1 +/- 318.6 pg/ml); format: functional; procedure, shortened: as §1
RAW264.7 [11] = experiment: Antiinflammatory activity in LPS-induced mouse RAW264.7 cells assessed as IL-6 levels at 1.25 uM pretreated for 2 hrs followed by LPS stimulation and measured after 24 hrs by ELISA (reference value: 1966.6 +/- 102.3 pg/ml); format: functional; procedure, shortened: as §1
RAW264.7 [12] = experiment: Antiinflammatory activity in LPS-induced mouse RAW264.7 cells assessed as TNFalpha levels at 5 uM pretreated for 2 hrs followed by LPS stimulation and measured after 6 hrs by ELISA (reference value: 4377.1 +/- 318.6 pg/ml); format: functional; procedure, shortened: as §1
RAW264.7 [13] = experiment: Antiinflammatory activity in LPS-induced mouse RAW264.7 cells assessed as IL-6 levels at 10 uM pretreated for 2 hrs followed by LPS stimulation and measured after 6 hrs by ELISA (reference value: 472.3 +/- 25.8 pg/ml); format: functional; procedure, shortened: as §1
RAW264.7 [14] = experiment: Antiinflammatory activity in LPS-induced mouse RAW264.7 cells assessed as IL-6 levels at 5 uM pretreated for 2 hrs followed by LPS stimulation and measured after 12 hrs by ELISA (reference value: 1394 +/- 62.6 pg/ml); format: functional; procedure, shortened: as §1
RAW264.7 [15] = experiment: Antiinflammatory activity in LPS-induced mouse RAW264.7 cells assessed as IL-6 levels at 5 uM pretreated for 2 hrs followed by LPS stimulation and measured after 6 hrs by ELISA (reference value: 472.3 +/- 25.8 pg/ml); format: functional; procedure, shortened: as §1
RAW264.7 [16] = experiment: Antiinflammatory activity in LPS-induced mouse RAW264.7 cells assessed as TNFalpha levels at 5 uM pretreated for 2 hrs followed by LPS stimulation and measured after 12 hrs by ELISA (reference value: 5313.7 +/- 420.9 pg/ml); format: functional; procedure, shortened: as §1
RAW264.7 [17] = experiment: Antiinflammatory activity in LPS-induced mouse RAW264.7 cells assessed as TNFalpha levels at 10 uM pretreated for 2 hrs followed by LPS stimulation and measured after 6 hrs by ELISA (reference value: 4377.1 +/- 318.6 pg/ml); format: functional; procedure, shortened: as §1
RAW264.7 [18] = experiment: Antiinflammatory activity in LPS-induced mouse RAW264.7 cells assessed as IL-6 levels at 10 uM pretreated for 2 hrs followed by LPS stimulation and measured after 12 hrs by ELISA (reference value: 1394 +/- 62.6 pg/ml); format: functional; procedure, shortened: as §1
RAW264.7 [19] = experiment: Antiinflammatory activity in LPS-induced mouse RAW264.7 cells assessed as TNFalpha levels at 10 uM pretreated for 2 hrs followed by LPS stimulation and measured after 12 hrs by ELISA (reference value: 5313.7 +/- 420.9 pg/ml); format: functional; procedure, shortened: as §1
[20] = Cytotoxicity against mouse RAW264.7 cells assessed as cell viability at 10 uM after 48 hrs by MTT assay (reference value: 100%); format: cell-based; settings: read-out: Activity
Procedure, shortened: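 RAW264.7 cells seeded at 4 × 10^3 per well, cultured overnight, exposed to compound (DMSO 0.1% v/v) for 48 h. MTT 0.5 mg mL−1 added for 4 h at 37 °C, formazan dissolved in DMSO, OD570 read. Viability relative to medium-only cells set as 100%. Mean ± SD (n = 5), three independent experiments.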

RAW264.7 [21] = experiment: Antiinflammatory activity in LPS-induced mouse RAW264.7 cells assessed as IL-6 levels at 2.5 uM pretreated for 2 hrs followed by LPS stimulation and measured after 24 hrs by ELISA (reference value: 1966.6 +/- 102.3 pg/ml); format: functional; procedure, shortened: as §1
RAW264.7 [22] = experiment: Antiinflammatory activity in LPS-induced mouse RAW264.7 cells assessed as TNFalpha levels at 2.5 uM pretreated for 2 hrs followed by LPS stimulation and measured after 6 hrs by ELISA (reference value: 4377.1 +/- 318.6 pg/ml); format: functional; procedure, shortened: as §1
RAW264.7 [23] = experiment: Antiinflammatory activity in LPS-induced mouse RAW264.7 cells assessed as IL-6 levels at 2.5 uM pretreated for 2 hrs followed by LPS stimulation and measured after 12 hrs by ELISA (reference value: 1394 +/- 62.6 pg/ml); format: functional; procedure, shortened: as §1
RAW264.7 [24] = experiment: Antiinflammatory activity in LPS-induced mouse RAW264.7 cells assessed as IL-6 levels at 10 uM pretreated for 2 hrs followed by LPS stimulation and measured after 24 hrs by ELISA (reference value: 1966.6 +/- 102.3 pg/ml); format: functional; procedure, shortened: as §1

SMILES: CC1=C[C@@H](O/C=C2/C(=O)O[C@@H]3c4ccccc4C[C@H]23)OC1=O
- IC50 (RAW264.7 [1]): 6.62 µM

SMILES: CC1=C[C@H](O/C=C2/C(=O)O[C@H]3c4ccccc4C[C@@H]23)OC1=O
- IC50 (RAW264.7 [1]): 6.34 µM

SMILES: CC1C[C@@H](O/C=C2/C(=O)O[C@@H]3c4ccccc4C[C@H]23)OC1=O (some centres undefined)
- IC50 (RAW264.7 [1]): 64.6 µM

SMILES: CC1=C[C@@H](O/C=C2/C(=O)OC3c4ccccc4CC23)OC1=O (some centres undefined)
- IC50 (RAW264.7 [1]): 4.32 µM

SMILES: C[C@@H]1C[C@H]2[C@@H]3CCC4=CC(=O)C=C[C@]4(C)[C@@]3(F)[C@@H](O)C[C@]2(C)[C@@]1(O)C(=O)CO [DEXAMETHASONE]
- Activity (RAW264.7 [2]): 393.4 pg/mL
- Activity (RAW264.7 [3]): 6458.3 pg/mL
- Activity (RAW264.7 [4]): 1240.5 pg/mL
- Activity (RAW264.7 [5]): 7533.7 pg/mL
- Activity (RAW264.7 [6]): 1336.5 pg/mL
- Activity (RAW264.7 [7]): 8187.9 pg/mL
- Activity (RAW264.7 [8]): 8748.1 pg/mL
- Activity (RAW264.7 [9]): 422.7 pg/mL
- Activity (RAW264.7 [10]): 4056.3 pg/mL
- Activity (RAW264.7 [11]): 1770.4 pg/mL
- IC50 (RAW264.7 [1]): 2.66 µM
- Activity (RAW264.7 [12]): 3219.4 pg/mL
- Activity (RAW264.7 [13]): 269.5 pg/mL
- Activity (RAW264.7 [14]): 927.7 pg/mL
- Activity (RAW264.7 [15]): 332.8 pg/mL
- Activity (RAW264.7 [16]): 4063.6 pg/mL
- Activity (RAW264.7 [17]): 2655 pg/mL
- Activity (RAW264.7 [18]): 791 pg/mL
- Activity (RAW264.7 [19]): 3393.5 pg/mL
- viability at 48 h, 10 µM [20]: 100%
- Activity (RAW264.7 [21]): 1594.9 pg/mL
- Activity (RAW264.7 [22]): 3671.8 pg/mL
- Activity (RAW264.7 [23]): 1120.3 pg/mL
- Activity (RAW264.7 [24]): 924.1 pg/mL

SMILES: CC1C[C@H](O/C=C2/C(=O)O[C@@H]3c4ccccc4C[C@H]23)OC1=O (some centres undefined)
- IC50 (RAW264.7 [1]): 32.3 µM

SMILES: CC1C[C@@H](O/C=C2/C(=O)OC3c4ccccc4CC23)OC1=O (some centres undefined)
- IC50 (RAW264.7 [1]): 44.5 µM

SMILES: CC1C[C@H](O/C=C2/C(=O)O[C@H]3c4ccccc4C[C@@H]23)OC1=O (some centres undefined)
- IC50 (RAW264.7 [1]): 60.5 µM

SMILES: CC1=C[C@H](O/C=C2/C(=O)OC3c4ccccc4CC23)OC1=O (some centres undefined)
- IC50 (RAW264.7 [1]): 4.06 µM

SMILES: CC1C[C@@H](O/C=C2/C(=O)O[C@H]3c4ccccc4C[C@@H]23)OC1=O (some centres undefined)
- IC50 (RAW264.7 [1]): 35.4 µM

SMILES: CC1C[C@H](O/C=C2/C(=O)OC3c4ccccc4CC23)OC1=O (some centres undefined)
- IC50 (RAW264.7 [1]): 42.1 µM
